We go through 21 compounds from ChEMBL document CHEMBL1156138, “Identification of novel agonists of the integrin CD11b/CD18” (Bioorg Med Chem Lett, 2009).

Integrin alpha-M/beta-2, sequence (P05107 23-769 limits assumed, other chains not shown): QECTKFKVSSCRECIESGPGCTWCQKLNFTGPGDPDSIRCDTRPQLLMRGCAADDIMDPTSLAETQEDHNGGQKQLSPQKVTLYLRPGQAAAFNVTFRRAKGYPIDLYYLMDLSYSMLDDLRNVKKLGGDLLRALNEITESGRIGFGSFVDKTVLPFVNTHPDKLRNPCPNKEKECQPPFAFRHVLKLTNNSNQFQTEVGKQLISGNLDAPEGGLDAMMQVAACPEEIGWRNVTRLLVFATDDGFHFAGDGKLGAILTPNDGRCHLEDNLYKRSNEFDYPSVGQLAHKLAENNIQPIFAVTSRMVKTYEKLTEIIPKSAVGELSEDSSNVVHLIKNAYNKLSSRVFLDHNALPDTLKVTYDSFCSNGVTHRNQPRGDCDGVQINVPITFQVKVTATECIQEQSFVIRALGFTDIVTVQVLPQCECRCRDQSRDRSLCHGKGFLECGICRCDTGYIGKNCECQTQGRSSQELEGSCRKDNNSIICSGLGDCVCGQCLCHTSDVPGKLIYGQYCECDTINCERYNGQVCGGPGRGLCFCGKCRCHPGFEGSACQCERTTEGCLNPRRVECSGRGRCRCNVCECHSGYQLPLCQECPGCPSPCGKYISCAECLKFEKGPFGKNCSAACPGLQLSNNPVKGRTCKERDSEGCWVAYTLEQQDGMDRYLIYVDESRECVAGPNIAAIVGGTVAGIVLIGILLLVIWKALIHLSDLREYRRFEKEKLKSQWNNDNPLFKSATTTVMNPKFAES

System in one test: not listed separately
Briefly: Selectivity ratio for CD11b/CD18 over CD11a/CD18.
Conditions: not given; call rule not given here
For `CCOC(=O)CN1C(=O)S/C(=C\c2ccc(-c3ccc(Cl)cc3Cl)o2)C1=O`, the Ratio was 2.

The target of the next test is Integrin alpha-M/beta-2 (Homo sapiens, UniProt P05107+P11215). The test can be described thus: Agonist activity at CD11b/CD18 expressed in K562 cells assessed as increase in cell adhesion to fibrinogen. The class given is functional, cell-based. The settings on record: k562. An outline of the steps:
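K562 cells stably transfected with wild-type CD11b/CD18 were tested for compound-induced adhesion to immobilized fibrinogen. The assay was a no-wash cell-adhesion format in TBS containing 1 mM each Ca2+ and Mg2+. Compounds were tested over a range of concentrations. EC50 was taken as the concentration giving a 50% increase in cell adhesion.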
`COC(=O)C(C)N1C(=O)S/C(=C\c2ccc(-c3ccc(Cl)cc3Cl)o2)C1=O` (configuration not stated): the EC50 entry was “Not Active”.

In the case of `COC(=O)CN1C(=O)S/C(=C\c2ccc(Sc3ccccc3)o2)C1=O`, the EC50 entry is recorded as “Not Active”.

As for `Cc1ccc(/C=C2\SC(=O)N(C)C2=O)o1`, the EC50 result is “Not Active”.

Take `CCOC(=O)CN1C(=O)S/C(=C\c2ccc(-c3ccc(C(=O)O)cc3C)o2)C1=O`: the EC50 entry is given as “Not Active”.

As to `CCOC(=O)CN1C(=O)S/C(=C\c2ccc(N3CCOCC3)o2)C1=O`, the EC50 entry was “Not Active”.

Regarding `COC(=O)CN1C(=O)S/C(=C\c2ccc(-c3ccc(C(=O)O)cc3)o2)C1=O`, the EC50 result is “Not Active”.

For `O=C(CN1C(=O)S/C(=C\c2ccc(-c3ccc(Cl)cc3Cl)o2)C1=O)Nc1ccccc1F`, the EC50 result was “Not Active”.

Consider `NS(=O)(=O)c1ccc(N2C(=O)S/C(=C\c3ccc(Cc4ccccc4)o3)C2=O)cc1`, for which the EC50 result is “Not Active”.

On to `CCCN1C(=O)S/C(=C\c2ccc(-c3ccc(Cl)cc3Cl)o2)C1=O`, for which the EC50 entry is recorded as “Not Active”.

The test is the same for the next values; noted with them: read-out: EC50.
Consider `CCOC(=O)CN1C(=O)S/C(=C\c2ccc(-c3ccccc3)o2)C1=O`, for which the EC50 worked out at 10.5 µM.

Take `CCOC(=O)CN1C(=O)S/C(=C\c2ccc(-c3ccc(Cl)c(C(=O)O)c3)o2)C1=O`: the EC50 was > 50 µM.

Turning to `Cc1cccc(NC(=O)CN2C(=O)/C(=C/c3ccc(Cc4ccco4)o3)SC2=S)c1`, the half-maximal effective concentration (EC50) came out at 18 µM.

On to `O=C(CN1C(=O)S/C(=C\c2ccc(-c3ccc(Cl)cc3Cl)o2)C1=O)c1ccccc1`, for which the EC50 amounted to 35.6 µM.

On to `CCOC(=O)CN1C(=O)S/C(=C\c2ccc(-c3ccc(Cl)cc3Cl)o2)C1=O`, for which the EC50 came to 13.6 µM.

In the case of `Cc1cccc(NC(=O)CN2C(=O)S/C(=C\c3ccc(-c4ccccc4)o3)C2=O)c1`, the EC50 is 22.3 µM.

Turning to `CCOC(=O)CN1C(=O)S/C(=C\c2ccc(N3CCCC3)o2)C1=O`, the EC50 is 23.2 µM.

Consider `Cc1ccc(C(=O)CN2C(=O)S/C(=C\c3ccc(-c4ccc(Cl)cc4)o3)C2=O)cc1`, for which the EC50 is > 50 µM.

Turning to `O=C1S/C(=C\c2ccc(-c3ccc(Cl)cc3Cl)o2)C(=O)N1c1ccccc1`, the EC50 was > 50 µM.

`CCOC(=O)CN1C(=O)S/C(=C\c2ccc(-c3ccc(C)cc3Br)o2)C1=O`: the EC50 came to 18.6 µM.

In the case of `CCOC(=O)CN1C(=O)S/C(=C\c2ccc(-c3ccc(Br)cc3)o2)C1=O`, the EC50 came to 40.4 µM.

As for `CCOC(=O)CN1C(=O)S/C(=C\c2ccc(-c3cc(C(=O)O)ccc3Cl)o2)C1=O`, the EC50 came to 40.9 µM.
